Screens as filed in PubChem.
The list is not random: actives were taken first. Their share in the collection is about 2.2%.
APP 5'UTR act = APP 5'UTR luciferase reporter activation; SH-SY5Y APP 5'UTR luciferase reporter, luminescence; zero percent = DMSO vehicle wells; hit rate 1% among 190,000; AID 1276; activation, % at 2 µM;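 active means activation above a set limit, based on mean plus 3 SD of controls, cut at about 140% in these data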
PPC-1+TRAIL kill = compounds killing PPC-1 cancer cells with TRAIL present (potentiator screen, no TRAIL-free arm); AID 1443; hit rate 0.41% among 220,000; PPC-1 cells + TRAIL, ATPLite viability luminescence; cell killing (% activity), % at 4 µM or 5 µM;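 active means cell killing above 50% in the first pass at 4 µM, then a duplicate retest at 5 µM averaging 50% or more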
FLuc inh counter = inhibits firefly luciferase, flagging false hits in luciferase inhibition screens | ATPLite firefly luciferase biochemical luminescence, 10 min | inhibition, % at 10 µM | hit rate 1.5% among 200,000;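 active means inhibition above about 50% when tested at 10 µM, limit read from the data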
Target sequence (P08659 whole entry, looked up): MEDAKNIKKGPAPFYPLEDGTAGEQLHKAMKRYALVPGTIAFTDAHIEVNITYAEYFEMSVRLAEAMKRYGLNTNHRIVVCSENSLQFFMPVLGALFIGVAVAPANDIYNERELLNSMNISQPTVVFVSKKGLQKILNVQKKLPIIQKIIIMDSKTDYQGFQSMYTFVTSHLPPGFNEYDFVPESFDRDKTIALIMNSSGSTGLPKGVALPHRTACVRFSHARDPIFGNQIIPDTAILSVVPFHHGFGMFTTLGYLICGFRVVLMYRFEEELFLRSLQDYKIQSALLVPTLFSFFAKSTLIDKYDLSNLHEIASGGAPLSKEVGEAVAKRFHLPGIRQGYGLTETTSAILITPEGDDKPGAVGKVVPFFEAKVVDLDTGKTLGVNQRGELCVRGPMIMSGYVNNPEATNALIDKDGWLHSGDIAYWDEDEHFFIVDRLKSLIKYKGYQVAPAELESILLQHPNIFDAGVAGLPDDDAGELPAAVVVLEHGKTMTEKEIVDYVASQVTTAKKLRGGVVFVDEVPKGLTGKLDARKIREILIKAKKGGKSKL
NF-kB neuron act = NF-kB expression increase, human neuronal cells. NF-kB reporter expression; stronger effect = higher value. fold change at 12.5 µM. hit rate 1.6% among 190,000; in the data active means fold change above about 3.3
FLuc stim CS = affects firefly luciferase, flagging false hits in luciferase stimulation screens. P08659. AID 1027. activation factor at 10 µM. ATPlite luciferase biochemical, luminescence, 10 min; 0 = ATP-free wells, 1 = DMSO control. 200,000 tested, under 10 active;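 active means luciferase activation factor, scaled between plate controls, of at least 2 with compound at 10 µM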
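Assay system – cell-free luciferase reagent · Medium – PBS-based ATP solution · Dosing – test compounds dosed from 2 mM stocks in 100% DMSO · Timing – 10 min, room temperature · Technique – light output (luminescence) · Measure – luminescence gain marking luciferase activators · Controls – No-ATP low control, compound-free enzyme-plus-ATP high control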
C8 TRAIL sens = caspase-8 TRAIL sensitization; NB7+C8 cells + TRAIL, ATPlite viability luminescence; inhibition (viability loss, TRAIL sensitization), % at 10 µM; hit rate 1% among 360,000; AID 624354;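 active means compounds causing at least 50% loss of cell viability in the single-dose screen, relative to plate controls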
Numbers stand for hits; n = inactive; x = not tested or not shown.

SMILES | APP 5'UTR act | PPC-1+TRAIL kill | FLuc inh counter | NF-kB neuron act | FLuc stim CS | C8 TRAIL sens
O=C(Nc1nc2c(s1)CCCC2)c1ccc2ncsc2c1 | 160 | n | 59 | n | n | n
Cc1ccc(Cl)cc1-c1cc(C(=O)NCc2cc(C(F)(F)F)cc(C(F)(F)F)c2)[nH]n1 | x | x | x | x | x | n
CCCNC(=O)c1cc(-c2ccco2)on1 | n | n | n | 4.94 | n | n
O=C(O)c1ccc(-c2nc(-c3ccc(Cl)cc3Cl)cs2)cc1 | n | n | n | n | n | n
Cc1ccc(Cl)cc1NC(=O)c1ccc(CSc2nnnn2C)cc1 | n | n | n | n | n | n
Cc1ccc(C(=O)c2coc3c2C(=O)C(=O)c2ccccc2-3)cc1 | n | n | n | n | n | n
COc1ccc(NC(=S)Nc2ccc(N)c([N+](=O)[O-])c2)cc1 | n | n | n | 3.3 | n | n
CCc1nnc(/N=C/c2c(O)n(-c3ccc(Cl)cn3)c(=O)c3ccccc23)s1 | n | n | 66.4 | n | n | n
Cc1ccc(NC(=O)c2ccc(CSc3nnnn3C)cc2)cc1 | n | n | 57 | n | n | 58
Cc1ccc(O)c(N=CC2=C(O)c3ccccc3C2=O)c1 | n | n | n | 4.2 | n | n
COc1ccc(CCNC(=O)CCC(=O)N2CC(C)Oc3ccccc32)cc1OC (stereo unspecified) | x | x | x | x | x | n
Brc1ccc(-c2nnc3sc(CN4CCc5ccccc5C4)cn23)cc1 | x | x | x | x | x | n
CCOc1ccc(-n2c(SCC(=O)Nc3cc(OC)c([N+](=O)[O-])cc3C)nc3ccccc32)cc1 | n | n | n | n | n | n
Oc1c(CN2CCCCC2)cc(COCc2ccccc2)c2cccnc12 | n | n | n | 3.8 | n | 56
CCC(=O)Nc1cccc(-c2cn3cccc(C)c3n2)c1 | x | n | x | x | x | n
Cc1ccc(NC(=O)c2ccc3nc[nH]c3c2)c(O)c1 | n | n | 50 | n | n | n
CC1CC(C)(C)Nc2ccc(OC(=O)c3ccco3)cc21 (stereo unspecified) | n | n | 60 | n | n | n
Cc1ccc2nc(/C=C/c3cccc(F)c3)ccc2c1 | 214 | n | 52 | 7.4 | n | n
COc1ccc(C(=O)Nn2c(SCC(=O)c3ccccc3)nc3ccccc3c2=O)cc1 | 155 | n | n | n | n | n
O=C(NOCc1ccccc1)c1ccccc1 | x | x | x | x | x | n
Cc1cc(C)nc(SCc2cn3ccccc3n2)n1 | x | n | x | x | x | n
CC(C)CC(=O)N1CC=CC[C@@H](c2ccc(Cl)cc2)N(Cc2ccc(Cl)cc2)C(=O)[C@@H]1Cc1ccccc1 | x | x | x | x | x | n
COC(=O)c1ccccc1NC(=O)[C@@H]1CCC(=O)N1C1OC(=O)c2c1ccc(OC)c2OC (stereo partly specified) | x | x | x | x | x | n
CCS(=O)(=O)c1ncc(Cl)c(C(=O)Nc2ccc(S(=O)(=O)N(C)c3ccccc3)cc2)n1 | x | x | x | x | x | 98
COc1cccc(CNC(=O)CCNC(=O)C2CCN(S(=O)(=O)c3ccccc3)CC2)c1 | x | x | x | x | x | n
SMILES | APP 5'UTR act | PPC-1+TRAIL kill | FLuc inh counter | NF-kB neuron act | FLuc stim CS | C8 TRAIL sens
Cc1ccc(S(=O)(=O)N2CCN(CCC#N)CC2)cc1 | n | n | n | n | n | n
CCN(C(=O)COC(=O)COc1ccc(Cl)c(C)c1)C1CCS(=O)(=O)C1 (stereo unspecified) | x | x | x | x | x | n
O=C(O)c1ccc(-c2nc3ccccc3s2)o1 | x | n | x | x | x | n
O=C(N/N=C/c1cc(Br)ccc1O)c1ccccc1Cl | n | n | n | n | n | 56
Cc1ccc(NC(=O)CSc2nnc(-c3ccccc3Br)o2)cc1C | n | n | n | n | n | n
Cc1ccc(C)c(N2CCN(C(=O)c3ccc(CSc4nc5ccncc5[nH]4)cc3)CC2)c1 | n | n | n | n | n | n
CC(=O)n1nc(-c2ccccc2)nc1NCc1ccc(N(C)C)cc1 | n | n | n | n | n | n
CCCc1cc(=O)[nH]c(SCC(=O)N2CCCc3ccccc32)n1 | n | n | 72 | n | n | n
COc1cc(/C=N\NC(=O)c2cccnc2)ccc1OC(=O)c1ccccc1Cl | x | x | x | x | x | n
Cc1cccc(-c2cc3nc4c(c(N5CCOCC5)n3n2)CCCC4)c1 | 183 | n | n | n | n | n
CSCCC(NC(=O)c1ccco1)C(=O)Nc1ccncc1 (stereo unspecified) | x | x | x | x | x | n
COc1cc(C(=O)Nc2ccc3c(c2)OCCO3)ccc1OC(C)C | n | n | n | n | n | n
CCO[C@H]1OC(C(=O)N2CCOCC2)=C[C@@H](C)[C@@H]1CCCO | n | n | n | n | n | n
Cc1cc(C)cc(Nc2ncc3c(n2)CCCC3=O)c1 | 163 | n | n | n | n | n
CSCCC(C(=O)NCc1ccccc1)n1c(-c2ccc3c(c2)CCO3)nc2ccccc21 (stereo unspecified) | x | x | x | x | x | n
Cc1nn(Cc2ccccc2)c(Cl)c1/C=C/C(=O)OCC(=O)N1CCCC1=O | n | n | n | 7 | n | n
Cc1ccc2nc(-c3cccnc3)cc(C(=O)Nc3ccc(F)cc3C)c2c1 | n | n | n | n | n | n
Cc1cc(C(=O)Nc2nc3c(s2)CCCC3)cs1 | n | n | 70 | 6.4 | n | 58
O=C(Nc1ccc2c(c1)OCCO2)c1coc2ccccc2c1=O | n | n | 97 | n | n | n
O=C1OC2C(O)COC23OC(O)CCC13O (stereo unspecified) | x | x | x | x | x | n
O=C(CSc1nnc(NC(=O)c2ccccc2F)s1)Nc1ccccc1F | n | n | 88.6 | n | n | 58.5
COc1ccc2oc(-c3ccccc3)cc(=O)c2c1 | x | x | x | x | x | 71.8
CSc1nc2ccc(NC(=O)C3=NNC(=O)CC3)cc2s1 | n | n | n | n | n | n
CC(C)(C)NC(=O)CCN(/N=C/c1ccccc1O)C1=NS(=O)(=O)c2ccccc21 | x | x | x | x | x | n
CCCCS(=O)(=O)Nc1ccc(C)cn1 | n | n | n | n | n | n
SMILES | APP 5'UTR act | PPC-1+TRAIL kill | FLuc inh counter | NF-kB neuron act | FLuc stim CS | C8 TRAIL sens
COc1ccc(CN(C(=O)CSc2nnc(-c3ccccc3C)o2)c2ccc(F)cc2)cc1 | n | n | n | n | n | 95
Cc1ccccc1CS(=O)(=O)c1ncc(Cl)c(C(=O)Nc2ccc(F)cc2)n1 | x | x | x | x | x | 92
C=C1CCc2c([nH]c3ccc(OCC(C)C)cc23)C1=O | x | x | x | x | x | 89
O=C(NCC1OCCc2ccccc21)c1ccc(NC(=O)c2ccc(Cl)cc2)cc1 (stereo unspecified) | n | n | n | n | n | n
CC(=O)c1cccc(NC(=O)COC(=O)CCC(=O)c2cccs2)c1 | x | x | x | x | x | n
O=C(c1ccccc1Sc1c(Cl)cccc1[N+](=O)[O-])N1CCOCC1 | n | n | n | n | n | n
CCOC(=O)c1sc(=NC(=O)c2cccc(OC)c2)n(C)c1C | n | n | n | n | n | n
COCCNC(=O)c1noc2c1CCc1cc(OC)ccc1-2 | n | n | n | n | n | n
CCCCC(CC)CN=C(N)NC(N)=NCCCCCCN=C(N)NC(N)=NCC(CC)CCCC (stereo unspecified) | x | x | x | x | x | 94.9
Cc1ccc(-c2nnc(NC(=O)c3ccco3)o2)c(C)c1 | x | x | x | x | x | 55.2
NC(N)=NS(=O)(=O)c1ccc(N/C=C\C(=O)c2ccncc2)cc1 | n | n | n | n | n | n
CCC1=NN(C(=O)c2cccc([N+](=O)[O-])c2)C(O)(c2ccc(C)cc2)C1 (stereo unspecified) | x | x | x | x | x | n
CC1OC2CC(=O)OC2C2=C1C(=O)c1c(O)cccc1C2=O (stereo unspecified) | x | x | x | x | x | 94
